Measured values: ChEMBL document CHEMBL1138361, “4-acyl-1-(4-aminoalkoxyphenyl)-2-ketopiperazines as a novel class of non-brain-penetrant histamine H3 receptor antagonists” (J Med Chem, 2007)

Assays:
[1] = Partition coefficient, log D at pH 7.4; assay type: physicochemical; settings: octanol/water
Procedure, shortened: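 Compound in phosphate buffer was shaken with buffer-saturated octanol (3 × 50 inversions). Phases were separated by centrifugation at 300g for 15 min. Both phases were quantified by HPLC, and log D was calculated from peak areas normalized to injection volume.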

[2] = Cmax in CD Sprague-Dawley rat at 3.0 mg/kg, po; assay type: ADME, organism-based; design: dose 3 mg/kg, route oral; settings: in vivo
Procedure, shortened: (§1)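 Single iv and oral doses given to male CD Sprague-Dawley rats (1 mg/kg iv, 3 mg/kg po) and male Beagle dogs (1 mg/kg iv, 2 mg/kg po). Vehicle was a DMSO-PEG 200-water (5:45:50) solution. Serial and terminal blood samples were taken at time points up to 7, 12 or 24 h postdose.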

[3] = AUC in CD Sprague-Dawley rat at 3.0 mg/kg, po; assay type: ADME, organism-based; design: dose 3 mg/kg, route oral; settings: plasma; procedure, shortened: as §1
[4] = Tmax in CD Sprague-Dawley rat at 3.0 mg/kg, po; assay type: ADME, organism-based; design: dose 3 mg/kg, route oral; settings: in vivo; procedure, shortened: as §1
[5] = Ratio of drug level in brain to blood in CD Sprague-Dawley rat at 1 mg/kg, iv after 5 mins; assay type: ADME, organism-based; design: dose 1 mg/kg, route intravenous; settings: brain and blood
Procedure, shortened: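 Male CD Sprague-Dawley rats were dosed iv in DMSO-PEG 200-water (5:45:50). Blood and brain were collected 5 min postdose under terminal isoflurane anesthesia. Blood was protein-precipitated; brain was homogenized and extracted. Parent drug was quantified by LCMS/MS.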

[6] = Half life in CD Sprague-Dawley rat at 1.0 mg/kg, iv; assay type: ADME, organism-based; design: dose 1 mg/kg, route intravenous; settings: in vivo; procedure, shortened: as §1
[7] = Clearance in CD Sprague-Dawley rat at 1.0 mg/kg, iv; assay type: ADME, organism-based; design: dose 1 mg/kg, route intravenous; settings: in vivo; procedure, shortened: as §1
[8] = Tmax in CD Sprague-Dawley rat at 1.0 mg/kg, iv; assay type: ADME, organism-based; design: dose 1 mg/kg, route intravenous; settings: in vivo; procedure, shortened: as §1
[9] = Cmax in CD Sprague-Dawley rat at 1.0 mg/kg, iv; assay type: ADME, organism-based; design: dose 1 mg/kg, route intravenous; settings: in vivo; procedure, shortened: as §1
[10] = AUC in CD Sprague-Dawley rat at 1.0 mg/kg, iv; assay type: ADME, organism-based; design: dose 1 mg/kg, route intravenous; settings: plasma; procedure, shortened: as §1
[11] = Volume of distribution in CD Sprague-Dawley rat at 1.0 mg/kg, iv; assay type: ADME, organism-based; design: dose 1 mg/kg, route intravenous; settings: in vivo; procedure, shortened: as §1
[12] = AUC in CD Sprague-Dawley rat at 2.9 mg/kg, po; assay type: ADME, organism-based; design: dose 2.9 mg/kg, route oral; settings: plasma
[13] = Cmax in CD Sprague-Dawley rat at 2.9 mg/kg, po; assay type: ADME, organism-based; design: dose 2.9 mg/kg, route oral; settings: in vivo
[14] = Oral bioavailability in CD Sprague-Dawley rat at 2.9 mg/kg, po; assay type: ADME, organism-based; settings: in vivo
[15] = Tmax in CD Sprague-Dawley rat at 2.9 mg/kg, po; assay type: ADME, organism-based; design: dose 2.9 mg/kg, route oral; settings: in vivo

`CS(=O)(=O)c1cccc(C(=O)N2CCN(c3ccc(OCCCN4CCCCC4)cc3)C(=O)C2)c1` gave a logD [1] of -1.22.
`O=C(c1cc(F)cc(F)c1)N1CCN(c2ccc(OCCCN3CCCCC3)cc2)C(=O)C1` showed a logD [1] of 0.2.
For `O=C(c1ccc(C(=O)N2CCN(c3ccc(OCCCN4CCCCC4)cc3)C(=O)C2)cc1)N1CCC1`, the logD [1] was -0.95.
Work on `CS(=O)(=O)c1cccc(C(=O)N2CCN(c3ccc(OC4CCN(C5CCCC5)CC4)cc3)C(=O)C2)c1` yielded a logD [1] of -0.41.
Work on `O=C(c1cc(F)cc(F)c1)N1CCN(c2ccc(OC3CCN(C4CCCC4)CC3)cc2)C(=O)C1` yielded a logD [1] of 1.03.
Work on `O=C(c1ccc(F)cc1F)N1CCN(c2ccc(OC3CCN(C4CCCC4)CC3)cc2)C(=O)C1` yielded a logD [1] of 0.96.
In the case of `CC(C)N1CCC(Oc2ccc(N3CCN(C(=O)c4ccc(F)cc4F)CC3=O)cc2)CC1`, the logD [1] is reported as -0.05.
`C[C@H]1CCCN1CCCOc1ccc(N2CCN(C(=O)c3cc(F)cc(F)c3)CC2=O)cc1` showed a logD [1] of 0.09.
In the case of `O=C(c1cc(F)cc(F)c1)N1CCN(c2ccc(OCCCN3CCCC3)cc2)C(=O)C1`, the logD [1] is reported as -0.38.
Work on `C[C@@H]1CCCN1CCCOc1ccc(N2CCN(C(=O)c3ccc(F)cc3)CC2=O)cc1` yielded a logD [1] of -0.13.
With `O=C(c1ccc(F)cc1F)N1CCN(c2ccc(OCCCN3CCCCC3)cc2)C(=O)C1` the logD [1] was 0.1.
In the case of `CS(=O)(=O)c1ccc(C(=O)N2CCN(c3ccc(OC4CCN(C5CCC5)CC4)cc3)C(=O)C2)cc1.O=CO`, the Cmax [2] is reported as 10 ng/mL, the AUC [3] is reported as 67 ng·h/mL and the logD [1] is reported as -0.38. The Tmax [4] was 4 h.
In the case of `O=C(c1ccc(C(=O)N2CCN(c3ccc(OC4CCN(C5CCC5)CC4)cc3)C(=O)C2)cc1)N1CCC1.O=CO`, the Kp at 5 min [5] is reported as 0.1 and the logD [1] is reported as -0.29.
`N#Cc1ccc(C(=O)N2CCN(c3ccc(OCCCN4CCCCCC4)cc3)C(=O)C2)cc1` gave a logD [1] of -0.39.
`O=C(c1ccc(F)cc1)N1CCN(c2ccc(OCCCN3CCCC3)cc2)C(=O)C1.O=CO` gave a Cmax [2] of 40 ng/mL, an AUC [3] of 355 ng·h/mL and a logD [1] of 0.14. It also gave a half-life [6] of 1.3 h, a clearance [7] of 31 mL/min/kg and a Tmax [8] of 4.8 min. The Cmax [9] was 342 ng/mL, the AUC [10] was 536 ng·h/mL and the Vd [11] was 2 L/kg. For the same compound, the Tmax [4] was 7 h.
`CC(C)N1CCC(Oc2ccc(N3CCN(C(=O)c4cc(F)cc(F)c4)CC3=O)cc2)CC1` showed a logD [1] of 0.06.
`N#Cc1ccc(C(=O)N2CCN(c3ccc(OCCCN4CCCCC4)cc3)C(=O)C2)cc1` gave a logD [1] of -0.38.
`Cc1ccc(C(=O)N2CCN(c3ccc(OCCCN4CCCCC4)cc3)C(=O)C2)cc1` showed a logD [1] of 0.48.
For `CC(C)(C)C(=O)N1CCN(c2ccc(OCCCN3CCCCC3)cc2)C(=O)C1.Cl`, the Kp at 5 min [5] was 0.1 and the logD [1] was -0.02.
With `Cl.O=C(c1ccc(F)cc1)N1CCN(c2ccc(OC3CCN(C4CCC4)CC3)cc2)C(=O)C1` the AUC [12] was 760 ng·h/mL, the Cmax [13] was 91 ng/mL and the bioavailability [14] was 35%. It also gave a logD [1] of 0.9, a half-life [6] of 2 h and a Tmax [15] of 2 h. The clearance [7] was 18 mL/min/kg, the Tmax [8] was 4.8 min and the Cmax [9] was 337 ng/mL. For the same compound, the AUC [10] was 837 ng·h/mL and the Vd [11] was 2.5 L/kg.
Work on `O=C(c1ccccc1)N1CCN(c2ccc(OC3CCN(C4CCC4)CC3)cc2)C(=O)C1` yielded a logD [1] of 0.73.
In the case of `Cl.O=C(c1ccc(Cl)cc1)N1CCN(c2ccc(OC3CCN(C4CCC4)CC3)cc2)C(=O)C1`, the Kp at 5 min [5] is reported as 0.4 and the logD [1] is reported as 1.51.
Compound `Cc1ccc(C(=O)N2CCN(c3ccc(OC4CCN(C5CCC5)CC4)cc3)C(=O)C2)cc1` has a logD [1] of 1.3.
`O=C(c1ccccc1)N1CCN(c2ccc(OCCCN3CCCCC3)cc2)C(=O)C1` showed a logD [1] of -0.09.
